The source of these data is ChEMBL document CHEMBL4354869, “pH-Dependent Grafting of Cancer Cells with Antigenic Epitopes Promotes Selective Antibody-Mediated Cytotoxicity” (J Med Chem, 2020).

For test [1], the system named is MDA-MB-231. The test is described as follows: Induction of opsonization in human MDA-MB-231 cells assessed as increase in recruitment of anti-FITC antibody to cell surface at 1 uM measured after 5 to 10 mins at pH 6 to 7.4 by Alexa Fluor 647 conjugated anti-FITC antibody based flow cytometry. The class given is functional. The procedure, abridged:
(§1)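 Cells in suspension (350000 MDA-MB-231) given 1 μM pH-adjusted conjugate for 5 or 10 min at 37 °C, pH 7.4 or 6.0, washed, then Alexa Fluor 647 anti-FITC mouse mAb in PBS/10% FBS 30 min at 4 °C, PFA-fixed. Flow cytometry, ≥3000 events; fold over pH 7.4 antibody-only cells; mean ± SEM, n = 3.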
On the technique in general: In flow cytometry, cells or beads pass a laser one at a time.

Test [2] deals with Lipid bilayer. The test is described as follows: Binding affinity to POPC large unilamellar vesicle at 1:300 ratio measured after 30 mins at pH 5 to 7.4 by tryptophan fluorescence spectroscopic analysis. The method, boiled down:
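Peptide (7 μM final, from 20 μM stock in 5 mM sodium phosphate pH 8.0) with extruded 100 nm POPC LUVs at 1:300; pH set with HCl, 30 min RT before tryptophan emission spectra were recorded.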

Test [3] concerns MDA-MB-231. The test is described as follows: Induction of opsonization in human MDA-MB-231 cells assessed as increase in recruitment of anti-FITC antibody to cell surface at 1 uM measured after 5 to 10 mins at pH 6 by Alexa Fluor 647 conjugated anti-FITC antibody based flow cytometry relative to pH 7.4. The format is functional. The procedure, abridged:
as §1

The subject of test [4] is MDA-MB-231. The test is described as follows: Induction of opsonization in human MDA-MB-231 cells assessed as increase in recruitment of anti-FITC antibody to cell surface at 1 uM measured after 5 mins at pH 6 to 7.4 by Alexa Fluor 647 conjugated anti-FITC antibody based immunofluorescence microscopic analysis. The class given is functional. The method, boiled down:
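Adherent MDA-MB-231 on poly-L-lysine coverslips given 1 μM conjugate for 5 min, 37 °C, pH 7.4 or 6.0, methanol-fixed, then Alexa Fluor 647 anti-FITC rabbit polyclonal at 30 μg/mL for 1 h at 37 °C, Hoechst nuclear stain; fluorescence microscopy, 20× objective.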

In test [5] the test system is MDA-MB-231. The test is described as follows: Induction of antibody dependent cytotoxicity against human MDA-MB-231 cells assessed as cell lysis at 0.1 uM incubated for 5 mins at pH 6 followed by compound washout prior to anti-FITC antibody addition for 30 mins and subsequent human PBMC addition at 50:1 effector to target ratio measured after 4 hrs by LDH release assay relative to control. The class given is functional. The procedure, abridged: (§2)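 150000 target cells (MDA-MB-231; also LnCap, SK-OV-3 with haNK) treated with conjugate 5 min at 37 °C, pH 7.4 or 6.0, washed, 25 μg/mL anti-FITC rabbit polyclonal 30 min 4 °C, then 4 h at 37 °C with PBMCs at 50:1 (RPMI) or haNK at 5:1 (MEMα). LDH release; % lysis relative to antibody-only pH 7.4 cells; mean ± SEM, n = 3–12.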
Background: LDH in the medium is a marker of cell lysis.

The subject of test [6] is MDA-MB-231. The experiment in a line: Induction of antibody dependent cytotoxicity against human MDA-MB-231 cells assessed as increase in cell lysis at 0.1 uM incubated for 5 mins at pH 6 followed by compound washout prior to anti-FITC antibody addition for 30 mins and subsequent human PBMC addition at 50:1 effector to target ratio measured after 4 hrs by LDH release assay relative to pH 7.4. The format is functional. The method, boiled down: as §2

The test system of test [7] is MDA-MB-231. The test is described as follows: Induction of antibody dependent cytotoxicity against human MDA-MB-231 cells assessed as induction of cell lysis up to 1 uM incubated for 5 mins at pH 6 to 7.4 followed by compound washout prior to anti-FITC antibody addition for 30 mins and subsequent human haNK cell addition at 5:1 effector to target ratio measured after 4 hrs by LDH release assay. The format is functional, cell-based. The procedure, abridged:
as §2

The test system of a further test is LNCaP. The test is described as follows: Induction of antibody dependent cytotoxicity against human LNCAP cells assessed as induction of cell lysis at 1 uM incubated for 5 mins at pH 6 to 7.4 followed by compound washout prior to anti-FITC antibody addition for 30 mins and subsequent human haNK cell addition at 5:1 effector to target ratio measured after 4 hrs by LDH release assay. The class given is functional, cell-based. The procedure, abridged: as §2

The subject of a further test is SK-OV-3. The experiment in a line: Induction of antibody dependent cytotoxicity against human SKOV3 cells assessed as induction of cell lysis at 1 uM incubated for 5 mins at pH 6 to 7.4 followed by compound washout prior to anti-FITC antibody addition for 30 mins and subsequent human haNK cell addition at 5:1 effector to target ratio measured after 4 hrs by LDH release assay. The format is functional, cell-based. The procedure, abridged:
as §2

The test system of test [8] is MDA-MB-231. The test is described as follows: Induction of antibody dependent cytotoxicity against human MDA-MB-231 cells assessed as cell lysis at > 0.1 uM incubated for 5 mins at pH 6 followed by compound washout prior to anti-FITC antibody addition for 30 mins and subsequent human PBMC addition at 50:1 effector to target ratio measured after 4 hrs by LDH release assay. The format is functional, cell-based. The procedure, abridged: as §2

Test [9] has as its system MDA-MB-231. The experiment in a line: Induction of antibody dependent cytotoxicity against human MDA-MB-231 cells assessed as induction of cell lysis at > 1 uM incubated for 5 mins at pH 6 to 7.4 followed by compound washout prior to anti-FITC antibody addition for 30 mins and subsequent human haNK cell addition at 5:1 effector to target ratio measured after 4 hrs by LDH release assay. The class given is functional, cell-based. The procedure, abridged:
as §2

Test [10] concerns Lipid bilayer. The experiment in a line: Binding affinity to POPC large unilamellar vesicle at 1:300 ratio measured after 30 mins at pH 5 by circular dichroism spectroscopic analysis. The procedure, abridged:
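Peptide (20 μM stock in 5 mM sodium phosphate pH 8.0; 7 μM final) mixed with POPC LUVs (extruded, 100 nm pores) at 1:300, pH lowered with HCl, 30 min RT. Far-UV CD 260–200 nm in 0.1 cm cuvette, ≥5 scans averaged, liposome spectrum subtracted; expressed as mean residue molar ellipticity.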

Activity calls are given as the source filed them. The rule behind the calls is not given here.

As to `CC[C@H](C)[C@H](NC(=O)[C@@H]1CCCN1C(=O)[C@H](CC(N)=O)NC(=O)[C@H](CCC(N)=O)NC(=O)[C@H](CCC(=O)O)NC(=O)[C@H](CSC1CC(=O)N(CCC(=O)NOCCOCCOCCOCCOCCOCCOCCOCCOCCOCCOCCOCCC(=O)NCCCNC(=O)c2ccc(-c3c4ccc(=O)cc-4oc4cc(O)ccc34)c(C(=O)O)c2)C1=O)NCC(N)=O)C(=O)N[C@@H](Cc1ccc(O)cc1)C(=O)N[C@@H](Cc1c[nH]c2ccccc12)C(=O)N[C@@H](C)C(=O)N[C@@H](CCCNC(=N)N)C(=O)N[C@@H](Cc1ccc(O)cc1)C(=O)N[C@@H](C)C(=O)N[C@@H](CC(=O)O)C(=O)N[C@@H](Cc1c[nH]c2ccccc12)C(=O)N[C@@H](CC(C)C)C(=O)N[C@@H](Cc1ccccc1)C(=O)N[C@H](C(=O)N[C@H](C(=O)N1CCC[C@H]1C(=O)N[C@@H](CC(C)C)C(=O)N[C@@H](CC(C)C)C(=O)N[C@@H](CC(C)C)C(=O)N[C@@H](CC(C)C)C(=O)N[C@@H](CC(=O)O)C(=O)N[C@@H](CC(C)C)C(=O)N[C@@H](C)C(=O)N[C@@H](CC(C)C)C(=O)N[C@@H](CC(C)C)C(=O)N[C@H](C(=O)N[C@@H](CC(=O)O)C(=O)N[C@@H](C)C(=O)N[C@@H](CC(=O)O)C(=O)N[C@@H](CCC(=O)O)C(=O)NCC(=O)N[C@H](C(=O)NCC(N)=O)[C@@H](C)O)C(C)C)[C@@H](C)O)[C@@H](C)O` (some centres not stated), the result in the test on MDA-MB-231 [1], in the test on Lipid bilayer [2], with MDA-MB-231 [4], in the test on MDA-MB-231 [7], with LNCaP and with SK-OV-3 was Active. In addition, the “fold change (FC)” value was 5.4 with MDA-MB-231 [3] and 2 in the test on MDA-MB-231 [6]. In addition, the Activity in the test on MDA-MB-231 [5] was found to be 40%. The result with MDA-MB-231 [8] and in the test with MDA-MB-231 [9] was inactive.

Take `CC[C@H](C)[C@H](NC(=O)[C@@H]1CCCN1C(=O)[C@H](CC(N)=O)NC(=O)[C@H](CCC(N)=O)NC(=O)[C@H](CCC(=O)O)NC(=O)[C@H](CSC1CC(=O)N(CCC(=O)NOCCOCCOCCOCCOCCOCCOCCOCCOCCOCCOCCOCCC(=O)NCCCNC(=O)c2ccc(-c3c4ccc(=O)cc-4oc4cc(O)ccc34)c(C(=O)O)c2)C1=O)NCC(N)=O)C(=O)N[C@@H](Cc1ccc(O)cc1)C(=O)N[C@@H](Cc1c[nH]c2ccccc12)C(=O)N[C@@H](C)C(=O)N[C@@H](CCCNC(=N)N)C(=O)N[C@@H](Cc1ccc(O)cc1)C(=O)N[C@@H](C)C(=O)N[C@@H](CC(=O)O)C(=O)N[C@@H](Cc1c[nH]c2ccccc12)C(=O)N[C@@H](CC(C)C)C(=O)N[C@@H](Cc1ccccc1)C(=O)N[C@H](C(=O)N[C@H](C(=O)N1CCC[C@H]1C(=O)N[C@@H](CC(C)C)C(=O)N[C@@H](CC(C)C)C(=O)N[C@@H](CC(C)C)C(=O)N[C@@H](CC(C)C)C(=O)N[C@@H](CCC(=O)O)C(=O)N[C@@H](CC(C)C)C(=O)N[C@@H](C)C(=O)N[C@@H](CC(C)C)C(=O)N[C@@H](CC(C)C)C(=O)N[C@H](C(=O)N[C@@H](CC(=O)O)C(=O)N[C@@H](C)C(=O)N[C@@H](CC(=O)O)C(=O)N[C@@H](CCC(=O)O)C(=O)NCC(=O)N[C@H](C(=O)NCC(N)=O)[C@@H](C)O)C(C)C)[C@@H](C)O)[C@@H](C)O` (some centres not stated): the result with MDA-MB-231 [1] and in the test on Lipid bilayer [2] was Active. For the same compound, the “fold change (FC)” value with MDA-MB-231 [3] was 2.9.

Consider `CC[C@H](C)[C@H](NC(=O)[C@@H]1CCCN1C(=O)[C@H](CC(N)=O)NC(=O)[C@H](CCC(N)=O)NC(=O)[C@H](CCC(=O)O)NC(=O)[C@H](CSC1CC(=O)N(CCC(=O)NOCCOCCOCCOCCOCCOCCOCCOCCOCCOCCOCCOCCOCCOCCOCCOCCOCCOCCOCCOCCOCCOCCOCCOCCC(=O)NCCCNC(=O)c2ccc(-c3c4ccc(=O)cc-4oc4cc(O)ccc34)c(C(=O)O)c2)C1=O)NCC(N)=O)C(=O)N[C@@H](Cc1ccc(O)cc1)C(=O)N[C@@H](Cc1c[nH]c2ccccc12)C(=O)N[C@@H](C)C(=O)N[C@@H](CCCNC(=N)N)C(=O)N[C@@H](Cc1ccc(O)cc1)C(=O)N[C@@H](C)C(=O)N[C@@H](CC(=O)O)C(=O)N[C@@H](Cc1c[nH]c2ccccc12)C(=O)N[C@@H](CC(C)C)C(=O)N[C@@H](Cc1ccccc1)C(=O)N[C@H](C(=O)N[C@H](C(=O)N1CCC[C@H]1C(=O)N[C@@H](CC(C)C)C(=O)N[C@@H](CC(C)C)C(=O)N[C@@H](CC(C)C)C(=O)N[C@@H](CC(C)C)C(=O)N[C@@H](CC(=O)O)C(=O)N[C@@H](CC(C)C)C(=O)N[C@@H](C)C(=O)N[C@@H](CC(C)C)C(=O)N[C@@H](CC(C)C)C(=O)N[C@H](C(=O)N[C@@H](CC(=O)O)C(=O)N[C@@H](C)C(=O)N[C@@H](CC(=O)O)C(=O)N[C@@H](CCC(=O)O)C(=O)NCC(=O)N[C@H](C(=O)NCC(N)=O)[C@@H](C)O)C(C)C)[C@@H](C)O)[C@@H](C)O` (some centres not stated), for which the outcome with MDA-MB-231 [1], with Lipid bilayer [10] and in the test on Lipid bilayer [2] was Active.
